Activity calls are given as the source filed them. No cut-off for these calls is given here.
Experiments:
Huh-7 [1] = assay: Induction of apoptosis in human HuH7 cells assessed as nuclear condensation at 10 uM after 48 hrs by Hoechst 33258 staining-based immunofluorescence microscopy; assay type: functional, cell-based
In short: (§1)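 Cells on coverslips were incubated overnight, then treated with 10 µM compound or DMSO for 48 h. They were washed in ice-cold PBS, fixed in cold methanol for 10 min, and stained with 1 µg/mL Hoechst 33258 for 5 min in the dark. Nuclei were examined by fluorescence microscopy with a 40x objective.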

[2] = Cytotoxicity against human Mahlavu cells assessed as growth inhibition after 72 hrs by sulforhodamine B assay; assay type: functional, cell-based
In short: (§2)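 Cells were grown at 37°C, 5% CO2 in DMEM with 10% FBS. They were seeded at 1000–3000 cells/well, grown 24 h, then exposed to compound at 2.5–40 µM for 72 h. Cells were fixed in 10% TCA for 1 h at 4°C, stained with 0.4% SRB in 1% acetic acid for 10 min, and the dye solubilized in 10 mM Tris. Absorbance was read at 515 nm; runs were in triplicate; IC50 was calculated, with fits of R2 0.8–1 accepted.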

HepG2 = assay: Cytotoxicity against human HepG2 cells assessed as growth inhibition after 72 hrs by sulforhodamine B assay; assay type: functional, cell-based; in short: as §2
Huh-7 [3] = assay: Induction of apoptosis in human HuH7 cells assessed as horseshoe nuclear structure at 10 uM after 48 hrs by Hoechst 33258 staining-based immunofluorescence microscopy; assay type: functional, cell-based; in short: as §1
[4] = Cytotoxicity against human Hep3B cells assessed as growth inhibition after 72 hrs by sulforhodamine B assay; assay type: functional, cell-based, Hep 3B2; in short: as §2
Huh-7 [5] = assay: Induction of cell cycle arrest in human HuH7 cells assessed as accumulation at subG1 phase at 10 uM after 24 to 48 hrs by propidium iodide staining based FACS analysis; assay type: functional
In short: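 Huh7 cells were seeded at 300,000 per 100-mm dish. After 24 h they were treated with 10 µM compound or DMSO for 24 h and 48 h. Cells were trypsinized, fixed in ice-cold 70% ethanol and stored at −20 °C. They were then stained with propidium iodide and cell-cycle distribution, including SubG1, was read by flow cytometry.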

MCF7 = assay: Cytotoxicity against human MCF7 cells assessed as growth inhibition after 72 hrs by sulforhodamine B assay; assay type: functional, cell-based; in short: as §2
[6] = Cytotoxicity against human FOCUS cells assessed as growth inhibition after 72 hrs by sulforhodamine B assay; assay type: functional, cell-based; in short: as §2
[7] = Cytotoxicity against human SNU475 cells assessed as growth inhibition after 72 hrs by sulforhodamine B assay; assay type: functional, cell-based, SNU-475; in short: as §2
[8] = Cytotoxicity against human HuH7 cells assessed as growth inhibition after 72 hrs by sulforhodamine B assay; assay type: functional, cell-based, Huh-7; in short: as §2
[9] = Cytotoxicity against human HCT116 cells assessed as growth inhibition after 72 hrs by sulforhodamine B assay; assay type: functional, cell-based, HCT-116; in short: as §2
Huh-7 [10] = assay: Cytotoxicity against human HuH7 cells assessed as cell impedance at IC25 to IC100 measured every 30 mins for 72 hrs by RT-CES assay; assay type: functional, cell-based; settings: TDE = time-dependent effect
In short: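 Huh7 cells were seeded at 1000–5000 cells/well on electrode plates. […] Impedance was read as cell index every 10 min for the first 24 h, then every 30 min, over 72 h. Data were normalized to DMSO; inhibition (%) = [1 − (CI treated/CI DMSO)] × 100. Each experiment was run at least three times.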

[11] = Homo sapiens, Mahlavu, 72 h, read-out: IC50
[12] = Homo sapiens, HepG2, 72 h, read-out: IC50
[13] = Homo sapiens, Hep3B, 72 h, read-out: IC50
[14] = Homo sapiens, MCF7, 72 h, read-out: IC50
[15] = Homo sapiens, FOCUS, 72 h, read-out: IC50
[16] = Homo sapiens, SNU-475, 72 h, read-out: IC50
[17] = Homo sapiens, Huh-7, 72 h, read-out: IC50
[18] = Homo sapiens, HCT-116, 72 h, read-out: IC50

Which Activity (Huh-7 [1]) does the source give for CC(c1ccc(-c2ccccc2)c(F)c1)c1nnc2n1N=C(c1ccc(Cl)cc1)CS2 (stereo not given) here?
The Activity was “Active”.

What about the IC50 [2, 11] of the same compound?
The IC50 was 6.1 µM.

What about the IC50 (HepG2; [12]) of the same compound?
The IC50 was 6.7 µM.

What about the Activity (Huh-7 [3]) of the same compound?
Its Activity is “Active”.

And the IC50 [4, 13]?
Its IC50 is 3.8 µM.

And the Activity (Huh-7 [5])?
Its Activity is “Active”.

And the IC50 (MCF7; [14])?
The IC50 was 8.7 µM.

What about the IC50 [6, 15] of the same compound?
Its IC50 is 5 µM.

And the IC50 [7, 16]?
The IC50 was 3.8 µM.

What about the IC50 [8, 17] of the same compound?
The IC50 was 3.9 µM.

What about the IC50 [9, 18] of the same compound?
Its IC50 is 7.8 µM.

And the Activity (Huh-7 [10])?
The Activity was “tde”.

What does the source list for CC(c1ccc(-c2ccccc2)c(F)c1)c1nnc2n1N=C(c1ccc(OC(F)(F)F)cc1)CS2 (stereo not given)?
IC50 (MCF7; [14]): 4.8 µM; IC50 [8, 17]: 8.4 µM; IC50 [9, 18]: 5.4 µM

For COc1ccc(C2=Nn3c(nnc3C(C)c3ccc4cc(OC)ccc4c3)SC2)cc1 (stereo not given), which IC50 (MCF7; [14]) is on record?
Its IC50 is 6.6 µM.

And the IC50 [8, 17]?
Its IC50 is 8.5 µM.

What about the IC50 [9, 18] of the same compound?
Its IC50 is 6.5 µM.

What does the source list for CC[C@@]1(O)C(=O)OCc2c1cc1n(c2=O)Cc2cc3ccccc3nc2-1 [CAMPTOTHECIN]?
IC50 [2, 11]: < 1 µM; IC50 (HepG2; [12]): < 1 µM; IC50 [4, 13]: < 1 µM; IC50 (MCF7; [14]): ≤ 0.1 µM; IC50 [6, 15]: < 1 µM; IC50 [7, 16]: < 1 µM; IC50 [8, 17]: ≤ 0.1 µM; IC50 [9, 18]: ≤ 0.1 µM

Which IC50 (MCF7; [14]) does the source give for COc1ccc2cc(C(C)c3nnc4n3N=C(c3ccc(Cl)cc3)CS4)ccc2c1 (stereo not given) here?
Its IC50 is 10.1 µM.

What about the IC50 [8, 17] of the same compound?
Its IC50 is 5.6 µM.

And the IC50 [9, 18]?
The IC50 was 8.8 µM.

For Cc1ccc(C2=Nn3c(nnc3C(C)c3ccc(-c4ccccc4)c(F)c3)SC2)cc1 (stereo not given), which IC50 (MCF7; [14]) is on record?
Its IC50 is 5 µM.

And the IC50 [8, 17]?
Its IC50 is 7.2 µM.

What about the IC50 [9, 18] of the same compound?
Its IC50 is 4.8 µM.

Which IC50 (MCF7; [14]) does the source give for COc1ccc2cc(C(C)c3nnc4n3N=C(c3ccc(Br)cc3)CS4)ccc2c1 (stereo not given) here?
The IC50 was 11.5 µM.

What about the IC50 [8, 17] of the same compound?
The IC50 was 9.3 µM.

What about the IC50 [9, 18] of the same compound?
Its IC50 is 11.7 µM.

With CC(C)Cc1ccc(C(C)c2nnc3n2N=C(c2ccc(Cl)cc2Cl)CS3)cc1 (stereo not given) as the compound, how does the IC50 (MCF7; [14]) read?
The IC50 was 11.8 µM.

And the IC50 [8, 17]?
Its IC50 is 7.5 µM.

What about the IC50 [9, 18] of the same compound?
Its IC50 is 11.1 µM.

With COc1ccc2cc(C(C)c3nnc4n3N=C(c3ccc(Cl)cc3Cl)CS4)ccc2c1 (stereo not given) as the compound, how does the IC50 (MCF7; [14]) read?
Its IC50 is 14.6 µM.

And the IC50 [8, 17]?
The IC50 was 10.7 µM.

What about the IC50 [9, 18] of the same compound?
Its IC50 is 14 µM.

With CC(C)Cc1ccc(C(C)c2nnc3n2N=C(c2ccc(F)cc2)CS3)cc1 (stereo not given) as the compound, how does the IC50 (MCF7; [14]) read?
Its IC50 is 8.9 µM.

What about the IC50 [8, 17] of the same compound?
Its IC50 is 7.8 µM.

And the IC50 [9, 18]?
The IC50 was 12.4 µM.

What does the source list for CC(c1ccc(-c2ccccc2)c(F)c1)c1nnc2n1N=C(c1ccc([N+](=O)[O-])cc1)CS2 (stereo not given)?
Activity (Huh-7 [1]): inactive; IC50 [2, 11]: 9.4 µM; IC50 (HepG2; [12]): 4.3 µM; Activity (Huh-7 [3]): inactive; IC50 [4, 13]: 2.9 µM; IC50 (MCF7; [14]): 7.8 µM; IC50 [6, 15]: 3.5 µM; IC50 [7, 16]: 7.1 µM; IC50 [8, 17]: 4.3 µM; IC50 [9, 18]: 7.1 µM; Activity (Huh-7 [10]): tde

For CC(C)Cc1ccc(C(C)c2nnc3n2N=C(c2ccc(Br)cc2)CS3)cc1 (stereo not given), which Activity (Huh-7 [1]) is on record?
The Activity was “Active”.

And the IC50 [2, 11]?
The IC50 was 8.9 µM.

And the IC50 (HepG2; [12])?
The IC50 was 6.4 µM.

What about the Activity (Huh-7 [3]) of the same compound?
The Activity was “Active”.

What about the IC50 [4, 13] of the same compound?
The IC50 was 8.3 µM.

And the Activity (Huh-7 [5])?
The Activity was “Active”.

What about the IC50 (MCF7; [14]) of the same compound?
Its IC50 is 9.4 µM.

And the IC50 [6, 15]?
Its IC50 is 5.9 µM.

What about the IC50 [7, 16] of the same compound?
Its IC50 is 10.1 µM.

What about the IC50 [8, 17] of the same compound?
Its IC50 is 4.9 µM.

What about the IC50 [9, 18] of the same compound?
Its IC50 is 7.1 µM.

What about the Activity (Huh-7 [10]) of the same compound?
Its Activity is “tde”.

Which IC50 ([2]; mahlavu) does the source give for CC(C)Cc1ccc(C(C)C(=O)O)cc1 (stereo not given) [IBUPROFEN] here?
The IC50 was “Not Active”.

And the IC50 (HepG2; hepg2)?
The IC50 was “Not Active”.

And the IC50 ([4]; hep 3b2)?
The IC50 was “Not Active”.

What about the IC50 (MCF7; mcf7) of the same compound?
The IC50 was “Not Active”.

And the IC50 ([6]; focus)?
The IC50 was “Not Active”.

And the IC50 ([7]; snu-475)?
Its IC50 is “Not Active”.

And the IC50 [8, 17]?
Its IC50 is 37.2 µM.

And the IC50 ([9]; hct-116)?
The IC50 was “Not Active”.

Which IC50 ([2]; mahlavu) does the source give for CC(C(=O)O)c1ccc(-c2ccccc2)c(F)c1 (stereo not given) [FLURBIPROFEN] here?
Its IC50 is “Not Active”.

And the IC50 (HepG2; hepg2)?
The IC50 was “Not Active”.

And the IC50 ([4]; hep 3b2)?
Its IC50 is “Not Active”.

What about the IC50 (MCF7; mcf7) of the same compound?
Its IC50 is “Not Active”.

What about the IC50 ([6]; focus) of the same compound?
The IC50 was “Not Active”.

And the IC50 ([7]; snu-475)?
The IC50 was “Not Active”.

What about the IC50 ([8]; huh-7) of the same compound?
The IC50 was “Not Active”.

And the IC50 ([9]; hct-116)?
Its IC50 is “Not Active”.

Which IC50 (MCF7; [14]) does the source give for COc1ccc2cc(C(C)c3nnc4n3N=C(c3ccc(OC(F)(F)F)cc3)CS4)ccc2c1 (stereo not given) here?
Its IC50 is 8.8 µM.

And the IC50 [8, 17]?
Its IC50 is 16 µM.

What about the IC50 [9, 18] of the same compound?
Its IC50 is 11.7 µM.

Which IC50 (MCF7; [14]) does the source give for COc1ccc2cc(C(C)c3nnc4n3N=C(c3ccccc3)CS4)ccc2c1 (stereo not given) here?
The IC50 was 11.7 µM.

And the IC50 [8, 17]?
The IC50 was 5.7 µM.

And the IC50 [9, 18]?
The IC50 was 8.9 µM.

Which Activity (Huh-7 [1]) does the source give for CC(c1ccc(-c2ccccc2)c(F)c1)c1nnc2n1N=C(c1ccc(Cl)cc1Cl)CS2 (stereo not given) here?
The Activity was “Active”.

And the IC50 [2, 11]?
Its IC50 is 6.6 µM.

And the IC50 (HepG2; [12])?
The IC50 was 8.6 µM.

And the Activity (Huh-7 [3])?
Its Activity is “Active”.

What about the IC50 [4, 13] of the same compound?
The IC50 was 4.2 µM.

And the IC50 (MCF7; [14])?
The IC50 was 7.6 µM.

And the IC50 [6, 15]?
Its IC50 is 5.4 µM.

And the IC50 [7, 16]?
The IC50 was 4.7 µM.

And the IC50 [8, 17]?
The IC50 was 3.7 µM.

What about the IC50 [9, 18] of the same compound?
The IC50 was 6.9 µM.

And the Activity (Huh-7 [10])?
Its Activity is “tde”.

— ChEMBL document CHEMBL3751842, “Novel triazolothiadiazines act as potent anticancer agents in liver cancer cells through Akt and ASK-1 proteins” (Bioorg Med Chem, 2016)
